# Assay outcomes from PubChem.
# TNF death inh: inhibitors of TNF-alpha triggered necroptosis, primary screen, cell-based, Jurkat FADD-/-, single concentration | activation (protection from cell death), % at 10 µM | AID 463075, 2010 | hit rate 0.068% among 220,000 | Jurkat FADD-/- TNF necroptosis rescue, ATP luminescence, 24 h; 0 = TNF only, 100 = no-TNF cells;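 active = activation, meaning protection from cell death, of at least 50% relative to plate controls; inactive = activation below 50%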;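 also: necroptosis triggered by 40 ng/mL TNF-alpha added together with compound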
# L929 necroptosis: inhibitors of zVAD-triggered necroptosis, primary screen, L929 cells; L929 zVAD necroptosis rescue, ATP luminescence, 24 h; with zVAD 60 µM; viability rescue, % at 10 µM; hit rate 0.38% among 220,000; AID 1377, 2008;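 active = activation, scaled between plate controls, above about 75%, limit read from the data; inactive = activation under that limit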;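 also: 0% = zVAD with DMSO and 100% = DMSO alone without zVAD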
# SDO1 yeast rescue: growth rescue of sdo1-depleted yeast, primary screen, S. cerevisiae, bone marrow failure model; AID 817, 2007; hit rate 0.21% among 140,000; z-score at 10 µM; S. cerevisiae sdo1-depleted JHY4D growth rescue, OD600 30 h; active compounds read high; pdr5 snq2 efflux-pump mutant strain;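 active = z-score above 3 at both the 24 hr and the 30 hr optical density reads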;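 also: z-score against mean and SD of all compound wells on the same plate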
# Rad51 HR inh: human RAD51 strand exchange inhibitors, primary screen, biochemical, fluorescence | hit rate 0.085% among 200,000 | inhibition, % at 10 µM | hRad51 DNA strand exchange, fluorescence dequenching | AID 1385, 2008;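 active = inhibition above 40% at the single screening dose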;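 also: 0% = DMSO control wells and 100% = blanks with heterologous ssDNA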
# Target sequence (Q06609 whole entry, looked up): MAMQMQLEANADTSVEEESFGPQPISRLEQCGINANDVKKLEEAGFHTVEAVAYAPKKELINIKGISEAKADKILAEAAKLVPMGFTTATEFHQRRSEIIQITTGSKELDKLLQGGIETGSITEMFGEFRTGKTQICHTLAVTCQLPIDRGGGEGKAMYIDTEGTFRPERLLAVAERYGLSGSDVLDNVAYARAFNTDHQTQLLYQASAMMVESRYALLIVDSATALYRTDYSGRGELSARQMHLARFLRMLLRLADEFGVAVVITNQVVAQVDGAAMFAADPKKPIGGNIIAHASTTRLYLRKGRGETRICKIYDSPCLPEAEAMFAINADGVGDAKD
#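 Material: Human Rad51 nucleoprotein filaments preassembled on unlabelled ssDNA | Also added: Labelled 47-mer dsDNA for strand exchange | Dosing: Single dose, 10 µM final compound | Schedule: 30-min compound preincubation and 15-min exchange, both room temperature | Technique: Fluorescence dequenching at 485/520 nm | Measure: Percent inhibition relative to plate controls and blanks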
# sdo1 rescue conf: SDO1-depleted yeast growth rescue, concentration-response, diseases of bone marrow failure, JHY4D, OD600 | hit rate 44% among 440 | AID 949, 2007 | shares compounds with SDO1 yeast rescue | OD recovery (no concentration beside the values) | S. cerevisiae JHY4D (SDO1-depleted) growth rescue, 30 h; active compounds read high; efflux-deficient strain, SNQ2 and PDR5 mutated;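 active = yeast growth recovered at 30 hours, either rising with dose fitted slope above 0.001 or with average optical density gain above 0.07, some results past the limit were not filed as active; inactive = growth falling with dose or no effect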;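 also: gain in OD600 from 0 h to 30 h averaged across all seven doses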
# The depositor's hits bear a star; . = not tested or not shown; [ ] = another dose, or the depositor's remark. Only some compounds are listed: those with a hit (about 0.64% of all), similar ones and a draw of the others.
SMILES,TNF death inh,L929 necroptosis,SDO1 yeast rescue,Rad51 HR inh,sdo1 rescue conf
COc1ccc(Br)cc1C(=O)Nc1nnn(C)n1,0.7,1.1,-0.32,-2.4,.
COc1ccc(-c2nc3ccccc3o2)cc1NC(=O)c1ccc(Br)o1,0.1,0.3,2.08,-7.3,0.0643*
COC(=O)[C@H]1C[C@H]1[C@@H](NC(=O)c1ccc[nH]1)c1ccccc1,.,.,.,-2.9,.
Cc1c(/C=N\NC(=O)c2cccc(F)c2)cnn1C,1.0,.,3.34*,12.4,0.0956*
CCOc1ccccc1C1CC(=O)NC(SCC)=C1C#N (stereo not drawn),-0.6,0.5,-0.59,4.8,.
CN1CC=C2C(C#N)=C(N)C(C#N)(C#N)[C@H](c3ccoc3)[C@H]2C1,2.1,0.2,3.42*,-19.5,0.0498
Cc1c(C)c2ccc(OS(C)(=O)=O)c(C)c2oc1=O,-1.2,.,0.37,.,.
CC(=O)N(C1=C(O)c2ccccc2C(=O)C1=O)C1CCCCC1,-2.9,0.8,3.15*[12.9 µM],7.3,0.0739*
O=C(Nc1cccnc1)c1cc(F)cc(F)c1,-1.3,-0.2,0.67,11.9,.
O=C(C(c1ccccc1)c1ccccc1)N(Cc1ccco1)C1CCS(=O)(=O)C1 (stereo not drawn),-0.8,-0.3,15.8*,-7.8,0.0889*
CCOc1ccc(NC(=O)Nc2cc(C)ccc2F)cc1,-2.7,2.9,-1.48,8.3,.
Cc1cc(C)cc(C(=O)N2CCN(c3ccccn3)CC2)c1,-0.7,5.5,.,-7.0,.
Cc1ccc(NS(=O)(=O)c2cccc(C(=O)N/N=C/c3ccc4c(c3)OCCO4)c2)c(C)c1,2.1,2.0,-0.34,.,.
Cc1ccc(C2C3=C(CCCC3=O)N=C3c4ccccc4C(=O)C32)cc1 (stereo not drawn),2.2,-0.6,-0.29,1.4,.
CCCc1nnc(SCC(=O)N2CCCC2)n1CC1CCCO1 (stereo not drawn),-0.1,-0.1,3.17*,1.7,0.0534
CC(/C=N/NC(=O)CNc1n[nH]c(=O)[nH]c1=O)c1ccccc1 (stereo not drawn),-0.8,-0.5,.,10.7,.
O=C(CN1CCc2ccccc2C1)c1cccs1,-4.0,0.0,5.57*,8.0,0.096*
CCCCC(=O)Nc1cc(NC(=O)CC)ccc1Cl,-0.4,-0.5,3.4*,8.4,0.0451
CCCCNc1c(NC(C)=O)c(=O)oc2ccccc12,1.4,.,0.57,19.4,.
Cc1nc(NC(=O)c2ccccc2)sc1C1(C)CC(c2c(Cl)cccc2Cl)=NO1 (stereo not drawn),-0.5,-0.3,.,2.8,.
O=c1[nH]c2ccccc2nc1N1CCOCC1,-1.0,0.8,0.63,-1.6,.
N#Cc1nc(-c2cccc3ccccc23)oc1NCCN1CCCCC1,-1.3,5.5,11.5*,5.7,0.097*
COc1cc(NC(=S)NC(=O)c2ccccc2F)ccc1NC(=O)c1ccco1,-3.9,0.6,2.25,-41.1,0.07
CC(=O)OCC(=O)Nc1c(C)cc(C)cc1C,-0.4,0.8,.,-10.6,.
Cc1ccc(O)c(N=Cc2sc3ccccc3c2Cl)c1,0.7,-0.5,0.53,.,.
SMILES,TNF death inh,L929 necroptosis,SDO1 yeast rescue,Rad51 HR inh,sdo1 rescue conf
Cc1c(C(=O)NC2CCCc3ccccc32)oc2ccc(S(=O)(=O)N3CCCCC3)cc12 (stereo not drawn),0.4,.,9.35*,.,0.0924*
N#CCC(=O)Nc1ccc(C(=O)NCc2cccc(Cl)c2)cc1,1.8,-0.1,.,-49.9,.
CCOC(=O)c1sc2nc3c(SCC(=O)O)cc(C(=O)c4cc(F)ccc4O)cn3c(=O)c2c1C,1.3,0.7,3.13*,-17.6,0.0695
COc1ccc(Cl)cc1C(=O)Nc1nnn(C)n1,-2.0,-0.1,2.26,3.2,0.0712
O=C(Nc1ccccc1)c1ccc(NCC2CCCO2)c([N+](=O)[O-])c1 (stereo not drawn),1.5,1.6,10.7*,-4.5,0.0861*
Cc1cc2cc3c(cc2nc1SCC(=O)OC(C)C)OCCO3,0.4,0.2,3.14*,3.1,0.0418
NC(=O)CNC(=O)[C@@H]1CC2(CC(c3ccccc3)=NO2)CN1C(=O)c1ccc(Br)cc1 (stereo partly drawn),-1.6,-0.2,0.51,-2.2,.
O=C(Oc1ccc(-c2cnc3ccccc3n2)cc1)c1cc([N+](=O)[O-])ccc1Cl,-1.3,73.4,-1.3,-0.6,.
C[C@@H](C(=O)Nc1ccc2ccccc2c1)[C@@H]1C[C@@]1(C)[C@@H](NC(=O)c1ccccc1)c1ccccc1,6.0,4.7,1.21,-5.4,.
COC(=O)C1CCN(C(=O)CCCOc2ccccc2)CC1,-1.4,-0.4,1.8,2.9,0.044
O=C(C1CCCCC1)N1CCN(C(=O)C2CCCCC2)CC1,-3.1,-0.3,10.8*,-9.5,0.0412
NC(=O)CNC(=O)c1ccc(Cl)cc1,0.9,1.0,.,2.5,.
NS(=O)(=O)c1ccc(N/C=C\C(=O)c2ccc(F)cc2)cc1,-1.7,0.6,.,.,.
C=C(C)COc1ccc(-c2nc(N)ncc2Oc2ccc(OC)cc2)c(O)c1,-0.5,0.5,3.48*,.,0.0355
CCCCNS(=O)(=O)c1ccc2nc(SCC(=O)Nc3ccccc3Cl)[nH]c2c1,5.6,1.4,2.24,-11.1,0.109*
Cc1ccc(CNC(=O)CSCc2ccccc2)cc1,1.9,15.4,.,4.1,.
CCn1c(N)c(C(=O)NCc2ccc3c(c2)OCO3)sc1=S,0.7,0.5,2.23,1.5,0.0593
CCCC1(C)NC(=O)c2ccccc2O1 (stereo not drawn),0.7,1.9,.,7.1,.
COC(=O)c1ccc(-c2nn(C)c(=O)c3ccccc23)cc1,3.1,0.9,8.52*,-0.8,0.076*
CCCCNS(=O)(=O)c1ccc2nc(SCC(=O)Nc3cccc(F)c3)[nH]c2c1,3.8,1.5,2.58,.,.
NC(=O)c1ccccc1-c1nc(-c2ccccc2)no1,0.9,3.7,11.3*,5.0,0.0552
O=[N+]([O-])c1ccc(N/N=C\c2ccccc2OCc2ccccc2)cc1,0.0,0.8,1.82,-53.2,0.06
CCn1c(CSc2nc(C)cc(C)n2)nnc1SCC(=O)N1CCCc2ccccc21,-1.4,0.0,0.08,0.6,.
COc1ccc(C2SCCN2C(=O)c2ccc([N+](=O)[O-])cc2)cc1 (stereo not drawn),6.9,0.8,.,8.4,.
C/C(=C\C(=O)c1ccc(Br)cc1)NCc1ccc(C)cc1,1.5,-0.4,-1.55,.,.
COc1ccc2c(c1)N(S(=O)(=O)c1ccccc1)CCC2=O,0.9,-0.6,0.37,.,.
O=C(OCC(CO)OC(CO)n1ccc(=O)[nH]c1=O)c1ccccc1 (stereo not drawn),0.2,1.1,7.69*,-0.2,0.0595
CN1CCN(C(=O)c2ccccc2-c2nc(-c3ccccc3)no2)CC1,-0.8,-0.2,-0.18,1.0,.
